# DTT redox prof = compounds producing H2O2 with reducing agent – biochemical, NIH compound library profiling, artefact control for MLSCN library redox annotation, primary screen. DTT-dependent redox cycling H2O2, phenol red/HRP absorbance; 100% = 100 µM peroxide control, 0% = buffer. activation, % at 10 µM. 0.03% of 200,000 active;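 active = activation of at least 50% relative to the plate's high and low controls in the primary single-dose screen; inactive = activation below 50%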;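 note: compound incubated with DTT at 0.8 mM final as the reducing agent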
# MT stabilizer = microtubule stabilizers in HeLa cells, primary screen, imaging, high-content imaging; HeLa tubulin immunostaining HCS, 24 h; share of cells brighter than vehicle mean+2SD; % tubulin-high responders, % at 10 µM; 0.83% of 200,000 active; AID 2205, 2009;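 active = plate Z-score above 3 for both tubulin-high and condensed-nucleus cell shares, with cell loss under 80%, at 10 µM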;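 note: anti alpha tubulin signal scored within the nucleus-defined area of each cell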
# ROMK primary = ROMK potassium channel modulators, primary screen, cell-based, thallium flux, MLSMR library | 2% of 130,000 active | Tet-inducible ROMK, thallium flux fluorescence; actives lie on both sides | B-score at 10 µM | AID 1918, 2009;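 active = signal ratio slope over the read window, or its plate-corrected B-score, at least 3 SD from the plate mean, either direction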;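 note: B-score of the F/F0 ratio slope over 7 to 12 s after thallium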
# Target sequence (P48048 whole entry, looked up): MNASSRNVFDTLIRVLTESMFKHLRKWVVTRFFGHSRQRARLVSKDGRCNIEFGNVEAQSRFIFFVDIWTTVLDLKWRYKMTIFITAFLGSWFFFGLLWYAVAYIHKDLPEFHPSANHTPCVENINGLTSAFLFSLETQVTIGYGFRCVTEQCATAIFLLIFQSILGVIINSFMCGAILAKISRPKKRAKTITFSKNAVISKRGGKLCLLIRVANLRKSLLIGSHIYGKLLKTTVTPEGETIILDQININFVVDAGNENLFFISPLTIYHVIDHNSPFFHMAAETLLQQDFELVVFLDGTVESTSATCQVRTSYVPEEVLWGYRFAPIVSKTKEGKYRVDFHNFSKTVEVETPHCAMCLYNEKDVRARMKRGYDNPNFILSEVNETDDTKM
# KCC2 mod = KCC2 cotransporter modulators, thallium flux, primary screen, cell-based, HEK293 KCC2, FluoZin-2 fluorescence, MLSMR; Solute carrier family 12 member 5 (Homo sapiens), Q9H2X9; KCC2 cells, thallium flux FluoZin-2 fluorescence; B-score of Tl+ flux slope (higher = more flux/activation; lower = inhibition) at 10 µM; 2.2% of 190,000 active; AID 1456, 2008;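 active = thallium flux slope and its plate-corrected score both differing from the plate sample mean at a set confidence after two filtering rounds, in either direction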;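 note: slope of fluorescence scaled to starting intensity during 10 to 20 s after thallium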
# b-catenin transl = modulators of beta-catenin nuclear translocation, primary screen, imaging, HeLa cells, immunofluorescence, high-content. nuclear translocation activity, % at 5 µM. 0.3% of 190,000 active. AID 1665, 2009;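 active = nuclear translocation activity above 50% at 5 µM, with a well cell count of 50 or more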;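 note: per-cell ratio of nuclear to cytoplasmic median beta-catenin stain intensity; plate controls were DMSO negative control for no effect and GSK-3 inhibitor IX positive control for full effect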
#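 Read-out: Nuclear/cytoplasmic beta-catenin signal ratio, % activation | Assay system: Human HeLa cell line | Times: 24 h compound exposure at 37°C, 5% CO2 | Signal: Fluorescence imaging of beta-catenin antibody stain plus DAPI | Dosing: 5 µM primary, 0.02–20 µM confirmation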
# * marks the source's active call; other numbers are inactive results; nt = no result given. Hits are enriched below; roughly 3.7% of the tested compounds scored in any of these assays.
SMILES,DTT redox prof,MT stabilizer,ROMK primary,KCC2 mod,b-catenin transl
O=C(NCc1ccc(N2CCCC2=O)cc1)c1ccc(F)cc1,0.3,9.4*,-1.51,-0.308,-2.5
COc1ccccc1C/C(N)=N/OC(=O)/C=C/c1ccccc1,-1.3,2.8,-1.08,-1.16,-2.0
CCCCOc1ccc(-c2nc(/C=N/c3nccs3)c(O)o2)cc1,0.8,2.7,nt,2.21,-1.8
CCCn1c(SCC(=O)c2ccc3c(c2)NC(=O)CO3)nc2ccccc21,-0.6,3.2,nt,-0.122,nt
COc1cccc(-c2csc(N3CCN(C(=O)Nc4ccccc4Cl)CC3)n2)c1,0.4,1.6,-0.44,-0.951,0.8
COc1cc(Br)c(C2C(C#N)=C(N)Oc3n[nH]c(-c4cccnc4)c32)cc1OC (configuration not stated),0.6,1.3,0.743,1.32,-6.8
Cc1nnn(-c2nonc2N)c1C(=O)N/N=C/c1ccccc1O,0.3,4.4,nt,1.15,1.6
O=C(COC(=O)/C=C/c1ccc(Cl)cc1Cl)NCc1ccco1,-1.9,5.5,0.342,0.0629,2.0
Cc1ccc2[nH]c(C)cc(=S)c2c1,0.8,23.1*,-0.136,-0.524,1.9
O=[n+]1cc(-c2ccc(Cl)cc2)n([O-])c2c1CCCCC2,0.1,2.3,nt,2.19,7.3
CCN(CC)S(=O)(=O)c1ccc(C)c(NC(=O)CSc2nc3ccc(C)cc3[nH]2)c1,0.4,2.4,0.237,0.348,9.8
Cc1nn2cc(-c3cccc(Cl)c3)cnc2c1Cl,-2.0,19.5*,1.37,0.111,69.5*
O=C(Oc1c(Cl)cc(Cl)c2cccnc12)c1cccc([N+](=O)[O-])c1,-0.7,2.6,-0.287,51*,7.3
Cc1ccc(C)c(NC(=S)N=Nc2c(O)n(C)c3ccc(S(=O)(=O)N4CCOCC4)cc23)c1,0.4,2.8,nt,5.66*,-2.2
O=C(c1coc2ccc(O)cc12)C1CC1,-1.2,2.8,nt,-0.391,3.6
COc1ccccc1C1CCN(C(=O)c2cccs2)CC1,nt,nt,0.29,-0.148,-0.5
Cc1ccsc1C(=O)Nc1nc2ccccc2[nH]1,nt,nt,nt,1.13,-1.1
N#Cc1cccc(NC(=O)CSc2ccc3c4c(cccc24)C(=O)c2ccccc2-3)c1,0.0,5.9,-4.18*,-0.312,-4.4
C#CCOC(=O)Nc1cccn(Cc2c(Cl)cccc2Cl)c1=O,-3.7,51.4*,0.223,nt,5.7
COC(=O)c1ccc(COc2ccccc2/C=N/NS(=O)(=O)c2ccccc2)cc1,-5.2,23.1*,0.971,nt,1.4
CC(=NCCc1c(C)[nH]c2ccc(C)cc12)C1=C(O)CC(c2ccccc2)CC1=O (configuration not stated),0.3,15.6*,0.563,0.0229,9.7
CCc1ccc(-n2cccc2/C=C2/C(=N)N3C(=NC2=O)SN=C3S(C)(=O)=O)cc1,-0.6,3.3,0.16,-5.45*,-0.5
O=C(O)c1ccc(-c2ncc[nH]2)cc1,0.0,2.6,0.771,0.717,-2.5
COc1ccc(C(=O)Nc2sc3c(c2C#N)CCN(C(C)=O)C3)cc1,-0.2,14.3*,1.84,-0.607,60.0*
CN(CC#CC(O)(c1ccccc1)c1ccccc1)C(C)(C)C,nt,nt,nt,0.599,-0.1
SMILES,DTT redox prof,MT stabilizer,ROMK primary,KCC2 mod,b-catenin transl
Cc1ccc(S(=O)(=O)NC2=NCN(Cc3cccnc3)CN2)cc1,0.0,4.4,0.576,nt,-5.5
CCCNC(=O)Nc1ccc(C(F)(F)F)cc1,0.8,4.1,-0.787,nt,0.5
Oc1ccccc1CNc1ccc(Br)cn1,2.6,2.9,nt,19.6*,3.1
COc1cccc(/C=N/n2c(-c3n[nH]c4c3CCC4)n[nH]c2=S)c1O,0.1,5.4,nt,0.177,0.6
CCOCCCNC(=O)c1ccc2c(c1)OCO2,0.2,2.9,nt,-1.14,nt
c1ccc(CNc2ncnc3c2cnn3Cc2ccccc2)cc1,0.6,43.7*,-1.44,-0.216,-0.5
Cc1cc(C)cc(OCc2nc3ncc(Br)cc3[nH]2)c1,2.0,34.4*,1.43,0.773,nt
COc1ccccc1/C=C/C=N/n1c(-c2n[nH]c3c2CCC3)n[nH]c1=S,nt,nt,-0.03,0.233,61.8*
Cc1ccc(/C=N/NC(=S)N2CCOCC2)cc1,3.0,2.8,1.18,31.9*,-1.2
COc1ccc2[nH]c(=O)c(CN(CCc3ccccc3)Cc3nnnn3CC3CCCO3)cc2c1 (configuration not stated),0.8,3.0,nt,0.0905,-3.6
N=c1n(CC(=O)c2cccc([N+](=O)[O-])c2)c2ccccc2n1Cc1ccccc1,0.2,2.1,nt,1.3,2.5
N#Cc1c(C(F)(F)F)cc(-c2cccs2)nc1SCc1cccnc1,0.2,42.1*,nt,0.085,nt
Cc1cccc(N2CCN(C(=O)c3cc(C)oc3C)CC2C)c1 (configuration not stated),-0.9,3.9,nt,0.282,-3.9
O=C(NC(=S)Nc1ccc(Cl)cn1)C(c1ccccc1)c1ccccc1,1.1,36.0*,nt,nt,0.8
O=C(Nc1ccc(-c2csc(-c3ccccc3)n2)cc1)c1ccccc1Cl,1.2,17.2*,nt,-1.09,0.2
Clc1ccc(-n2ncc3c(NCc4ccco4)ncnc32)cc1,-2.2,6.3,3.88*,-0.206,-2.8
O=C1c2[nH]nc(-c3ccccc3O)c2C(c2cccc(Cl)c2)N1Cc1ccco1 (configuration not stated),-0.1,17.0*,-1.29,nt,-5.8
CCn1cc(C(=O)OCC(=O)N(C)C2CCS(=O)(=O)C2)c(=O)c2ccc(C)nc21 (configuration not stated),-0.2,1.5,0.944,1.41,-8.5
CCc1ccc(NC(=S)NNC(=O)c2ccccc2OC(F)F)cc1,-0.1,16.5*,nt,17.9*,12.6
Oc1ccc(/C=N/n2cc(-c3ccccc3)[nH]c2=S)cc1,-0.1,1.9,0.226,0.141,-2.3
Cc1onc(-c2ccccc2Cl)c1C(=O)N1CCN(c2cccc(Cl)c2)CC1,-1.2,20.2*,nt,0.0374,nt
Cc1c(NC(=O)C2CCCCC2)cc(C(=O)N2CCOCC2)cc1[N+](=O)[O-],-1.1,2.2,-0.628,nt,-3.5
COCCNC(=O)CN(C(=O)CCC(=O)Nc1ccccn1)c1ccccc1F,0.1,2.1,0.0179,0.0273,-1.0
O=C(c1ccc2nc[nH]c2c1)N1CCc2ccccc2C1,-1.2,3.0,0.0758,0.719,-2.7
COc1ccccc1-n1cc(-c2ccc([N+](=O)[O-])cc2)[nH]c1=S,nt,nt,-0.284,0.0428,3.8
CCOC(=O)c1sc(N)c(C(=O)Nc2ccccc2OC)c1C,0.2,22.1*,2.61,-0.478,80.1*

# Screening data as filed in PubChem.
